Myeloid diff MLP – promotes myeloid progenitor differentiation; AID 624256; 360,000 tested, 1% active; calls only at 10 µM; ER-HoxA9 myeloid progenitors, lysozyme-GFP differentiation, flow cytometry;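 active means normalized GFP-positive differentiation at or above the plate's own cutoff, the solvent-only control mean plus 3 SD; inconclusive means no clear call, values can overlap the other calls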;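 further: cells exposed to compound for four days before flow analysis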
NRP1-CendR mod – modulators of CendR peptide binding to human neuropilin-1 | 360,000 tested, 0.85% active | inhibition, % at 25 µM | O14786 | FAM-RPARPAR peptide binding to NRP-1, fluorescence polarization;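 active means inhibition or corrected inhibition above about 18%, plus a signal ratio from 0.5 to 1.5, limit read from the data, passing the limit was not always enough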
Target sequence (O14786 whole entry, looked up): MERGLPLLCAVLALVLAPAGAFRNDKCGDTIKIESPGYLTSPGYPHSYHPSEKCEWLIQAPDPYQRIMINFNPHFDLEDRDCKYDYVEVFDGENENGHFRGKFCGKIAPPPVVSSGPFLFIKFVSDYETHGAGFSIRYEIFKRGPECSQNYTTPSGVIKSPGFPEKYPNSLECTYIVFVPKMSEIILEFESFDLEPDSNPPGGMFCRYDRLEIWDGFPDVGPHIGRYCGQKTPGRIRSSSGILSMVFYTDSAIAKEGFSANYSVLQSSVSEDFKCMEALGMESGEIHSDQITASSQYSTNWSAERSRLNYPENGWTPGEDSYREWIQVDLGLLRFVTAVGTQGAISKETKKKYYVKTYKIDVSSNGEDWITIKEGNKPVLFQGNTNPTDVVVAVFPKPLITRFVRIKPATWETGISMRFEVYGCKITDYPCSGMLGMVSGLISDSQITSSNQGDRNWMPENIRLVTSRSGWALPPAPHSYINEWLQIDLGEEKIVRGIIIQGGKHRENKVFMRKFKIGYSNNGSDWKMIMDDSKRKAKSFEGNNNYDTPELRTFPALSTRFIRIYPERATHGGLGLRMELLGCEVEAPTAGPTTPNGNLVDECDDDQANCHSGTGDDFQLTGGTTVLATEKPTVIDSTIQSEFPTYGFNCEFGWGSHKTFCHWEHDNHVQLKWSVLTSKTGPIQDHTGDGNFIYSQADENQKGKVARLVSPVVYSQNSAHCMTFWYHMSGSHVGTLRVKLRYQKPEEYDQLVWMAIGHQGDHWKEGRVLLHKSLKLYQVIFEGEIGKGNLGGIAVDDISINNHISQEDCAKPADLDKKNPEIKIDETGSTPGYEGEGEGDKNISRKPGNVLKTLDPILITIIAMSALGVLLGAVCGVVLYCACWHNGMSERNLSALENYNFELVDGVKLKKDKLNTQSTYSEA
ABCB6 inh MLPCN – inhibitors of human ABC transporter ABCB6; 360,000 tested, 0.19% active; fluorescence ratio to DMSO, % at 10 µM; K562-ABCB6 porphyrin accumulation, flow cytometry, 1 h; active compounds read low; Q9NP58;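 active means fluorescence ratio to DMSO below 75%, the collection mean minus 3 SD; inconclusive means too few cells collected in the well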;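 further: signal is porphyrin accumulated inside mitochondria; 100% equals median channel fluorescence of DMSO control wells; lower ratio means ABCB6 inhibition with less porphyrin fluorescence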
Granule exo inh – blocks lytic granule exocytosis | 360,000 tested, 0.66% active | inhibition, % at 10 µM | TALL-104 LAMP-1 surface exposure, flow cytometry; cells stimulated with thapsigargin and PMA;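 active means inhibition above about 55%, limit read from the data; inconclusive means no clear call, values can overlap the other calls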
ATG4B inh – ATG4B (human) cysteine protease inhibition; Q9Y4P1; ATG4B cleavage of LC3-PLA2, NBD-HPC fluorescence, 1 h; inhibition, % at 8.33 µM; 340,000 tested, 0.51% active; in the data active means inhibition above about 40%
Arr AP2 block – human beta-arrestin and AP2 interaction inhibition; FITC-arrestin peptide / GST-AP2 beads, flow cytometry; AP2 beta2 appendage carries R879A mutation; inhibition, % at 10 µM; 340,000 tested, 0.31% active;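 active means inhibition above a set limit, near 3 SD of compounds lacking own fluorescence, cut at about 54% in these data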;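 further: plate controls were DMSO wells for no effect and 5 µM unlabelled arrestin peptide for full effect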
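Material – GST-tagged AP2 beta2-adaptin appendage (R879A) on 4 µm glutathione beads · Probe or stimulus – fluorescein-tagged arrestin peptide at 50 nM final · Timing – 12 min plus 1 h, RT · Detection – bead flow cytometry, FITC channel · Read-out basis – inhibition as reduced fluorescein signal on beads, percent · Medium – PBS plus Tween 20 (0.05%) and BSA (0.1%)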
* hit, by the source's call; i = inactive; ? = inconclusive; · = no result given; + = active, no number. This is a sample that favours compounds with a hit; in the whole collection about 3.3% have one here.

SMILES	Myeloid diff MLP	NRP1-CendR mod	ABCB6 inh MLPCN	Granule exo inh	ATG4B inh	Arr AP2 block
COC(=O)c1cc(OC)c(OC)cc1NC(=O)c1c(-c2ccccc2)noc1C	+	4	108	7	6	9
COc1cccc(-c2cnc3c(NC=O)cc(-c4cc(OC)c(OC)c(OC)c4)cn23)c1	+	-18	94	3	·	·
CN(C)CCNC(=O)/C(=C/c1ccc(-c2ccc(Cl)cc2Cl)o1)NC(=O)c1ccccc1	+	-4	96	28	5	2
CCCCc1cn(C[C@H]2CC[C@@H]([C@@H]3CC[C@H](Cn4cc(CCCC)nn4)O3)O2)nn1	i	0	109	-2	-1	-4
N#C/C(=N\Nc1ccc(S(=O)(=O)N2CCOCC2)cc1)C(N)=S	+	1	97	-2	3	5
COC(=O)[C@H](CC(C)C)NS(=O)(=O)N(Cc1ccccc1)[C@@H](CC(C)C)C(=O)OC	i	28*	99	-5	9	0
Cc1ccc(C(=O)O)cc1NC(=O)Nc1cccc2ccccc12	i	22*	97	2	4	-18
Cc1cc(C)cc(N(CCC(=O)O)S(=O)(=O)c2ccc3ccccc3c2)c1	i	42*	103	?	-6	·
CCOc1ccccc1/C=C(/NC(=O)c1ccccc1)C(=O)N1CCCCC1	i	-3	100	-1	-3	1
COc1ccc2[nH]cc(CCNC(=O)Cn3cc(C)c(=O)[nH]c3=O)c2c1	i	2	99	12	-10	-4
O=C(NCCS(=O)(=O)N1CCN(c2ccccc2)CC1)c1ccccc1F	i	2	99	1	-13	8
CC1(C)Cc2c(cnn2-c2ccccc2)C(=O)/C1=N\NC(=O)c1ccccc1N	i	-10	95	-1	-7	4
O=C1CC2(CCN(C(=O)c3ccc(F)cc3)CC2)Oc2ccccc21	i	13	104	1	-11	-4
CN(C)S(=O)(=O)c1cccc(NC(=O)COC(=O)c2ccc3ccccc3n2)c1	i	-13	98	8	-11	33
COc1ccccc1CNC(=O)COC(=O)c1ccc(C)c(S(=O)(=O)N2CCOCC2)c1	i	-8	100	-1	1	0
O=C(c1ccc(S(=O)(=O)Cc2cc(F)ccc2F)c([N+](=O)[O-])c1)N1CCCCC1	+	-4	99	-1	12	-3
Cc1cc(NC(=O)C2CCN(S(=O)(=O)c3cccs3)CC2)no1	i	-1	93	-6	-14	-2
O=C(Nc1ccc2c(c1)CCCN2C(=O)c1cccs1)c1cccc(F)c1	?	8	92	0	9	-4
Cc1ccc(Cl)cc1NC(=S)NCc1cccn1C	i	-8	73*	-3	-7	8
COc1ccc(CCNC(=O)CN(c2ccccc2OC)S(=O)(=O)c2ccc(C)cc2)cc1	i	4	95	10	-3	14
CCCN1CCN(C(=O)CCCNC(=O)Cn2cnc3sc(C)c(C)c3c2=O)CC1	i	26*	91	0	-8	7
OC(c1ccc(F)c(F)c1)c1ncc(-c2cccc(F)c2)[nH]1 (centres undefined)	i	-1	96	-5	·	·
CC(=O)Nc1ccc(SC[C@H](Cc2ccccc2)N2CC[C@@H](C(C)(C)C)CCC2=O)cc1	i	28*	97	-7	-5	2
COc1ccc(C(=O)N2CCN(c3nc(C4CC4)nc4sc(C)c(C)c34)CC2)cc1	i	5	97	11	30	-9
C=CC[C@@H](CC(=O)N[C@H](CO)Cc1ccccc1)C(=O)N[C@H](COC(=O)[C@@H](CC=C)CC(=O)OC(C)(C)C)Cc1c[nH]c2ccccc12	i	27*	84	15	-20	3
CC(NC(=S)Nc1cccc(C(F)(F)F)c1)C(C)(C)C (centres undefined)	·	5	102	-9	0	41
CCOC(=O)N1C2=NC(C(=O)OC)=C(C(=O)OC)[C@@H]3N(C)c4ccc(OC)cc4[C@]23C[C@H]1C(=O)OC	i	25*	94	17	-8	19

Source: PubChem BioAssay (several laboratories)
